Our source for the IC50 and selectivity ratio values is ChEMBL document CHEMBL4138199, “Microwave-promoted facile access to 4-aminoquinoline-phthalimides: Synthesis and anti-plasmodial evaluation” (Eur J Med Chem, 2018).

Structures are written as SMILES.

Data set [1] concerns Plasmodium falciparum. The data set is described as follows: Antiplasmodial activity against ring-stage of chloroquine-resistant/mefloquine-sensitive Plasmodium falciparum W2 assessed as parasite growth inhibition after 48 hrs by YOYO-1 dye-based flow cytometric method. It counts as functional, organism-based. Particulars: W2, 48 h. In outline: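 Parasites grown in RPMI-1640 with 10% human serum and synchronized with 5% D-sorbitol. Ring-stage cultures exposed 48 h to graded compound levels (DMSO ≤0.1%), then fixed 48 h in 1% formaldehyde/PBS pH 7.4 at room temperature. Stained with 1 nM YOYO-1 in 0.1% Triton X-100/PBS; parasitemia by flow cytometry. IC50 from non-linear fit of % control parasitemia, duplicate experiments.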

The nature of data set [2]: Selectivity index, ratio of IC50 for mouse J774 cells to IC50 for ring-stage of chloroquine-resistant/mefloquine-sensitive Plasmodium falciparum W2. It counts as toxicity. Particulars: read-out: Ratio IC50.
Data set [3] relates to J774. In words: Cytotoxicity against mouse J774 cells assessed as decrease in cell survival after 24 hrs by fluorimetric method. It counts as cell-based. Particulars: J774, 24 h. In outline:
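J774 murine macrophages grown in DMEM with 10% de-complemented fetal calf serum under 5% CO2. Fluorescence read at 540 nm excitation and 590 nm emission. Percent survival is compound-well fluorescence divided by that of control wells with cells in a DMSO dilution series (1% to 0.03125% v/v).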

By IC50 is commonly meant the concentration that gives 50% inhibition. As to `O=C1c2ccc(F)cc2C(=O)N1CCCNc1ccnc2cc(Cl)ccc12`, the half-inhibitory concentration (IC50) in data set [1] was determined as 1190 nM.
Still for that read-out and setting: in the case of `O=C1c2ccccc2C(=O)N1CCNc1ccnc2cc(Cl)ccc12` it was 1110 nM; in that of `O=C1c2cccc(F)c2C(=O)N1CCNc1ccnc2cc(Cl)ccc12`, 4730 nM; in that of `O=C1c2cccc(F)c2C(=O)N1CCCCCCNc1ccnc2cc(Cl)ccc12`, 240 nM.
For `O=C1c2c(Br)c(Br)c(Br)c(Br)c2C(=O)N1CCNc1ccnc2cc(Cl)ccc12`, in data set [1], the IC50 amounted to 400 nM.
Consider `O=C1c2ccccc2C(=O)N1CCCCCCNc1ccnc2cc(Cl)ccc12`, for which the selectivity ratio in data set [2] came to 130. Moreover, the results for the IC50 in data set [1] and in data set [3] were 110 nM and 14.3 µM, respectively.
For the compound `O=C1c2c(Br)c(Br)c(Br)c(Br)c2C(=O)N1CCCNc1ccnc2cc(Cl)ccc12`, the IC50 in data set [1] worked out at 3760 nM.
The same measure, in the same setting: in the case of `O=C1c2cccc(F)c2C(=O)N1CCCNc1ccnc2cc(Cl)ccc12` it was 3960 nM.
On to `O=C1c2cccc([N+](=O)[O-])c2C(=O)N1CCNc1ccnc2cc(Cl)ccc12`, for which, in data set [1], the IC50 came to 7550 nM.
`O=C1c2c(Cl)c(Cl)c(Cl)c(Cl)c2C(=O)N1CCCCNc1ccnc2cc(Cl)ccc12`: the half-inhibitory concentration (IC50) in data set [1] stood at 270 nM.
Same read-out and setting: with `O=C1c2ccc(F)cc2C(=O)N1CCCCCCCCNc1ccnc2cc(Cl)ccc12` the figure was 170 nM.
`O=C1c2ccc(F)cc2C(=O)N1CCNc1ccnc2cc(Cl)ccc12`: the IC50 in data set [1] is 4560 nM.
Still for that read-out and setting: with `O=C1c2ccccc2C(=O)N1CCCNc1ccnc2cc(Cl)ccc12` the figure was 1510 nM.
On the same count and under the same terms, with `O=C1c2ccccc2C(=O)N1CCCCCCCCNc1ccnc2cc(Cl)ccc12` the figure was 140 nM.
For `O=C1c2ccc(F)cc2C(=O)N1CCCCNc1ccnc2cc(Cl)ccc12`, the IC50 in data set [1] amounted to 420 nM.
`O=C1c2ccccc2C(=O)N1CCCCNc1ccnc2cc(Cl)ccc12`: the IC50 in data set [1] is 370 nM.
Regarding `O=C1c2c(Br)c(Br)c(Br)c(Br)c2C(=O)N1CCCCNc1ccnc2cc(Cl)ccc12`, the half-inhibitory concentration (IC50) in data set [1] was 190 nM.
Turning to `O=C1c2cccc(F)c2C(=O)N1CCCCCCCCNc1ccnc2cc(Cl)ccc12`, the selectivity ratio in data set [2] worked out at 235. Besides, the IC50 turned out to be 120 nM in data set [1] and 28.2 µM in data set [3].
Turning to `O=C1c2c(Cl)c(Cl)c(Cl)c(Cl)c2C(=O)N1CCCCCCNc1ccnc2cc(Cl)ccc12`, in data set [1], the concentration for half-maximal inhibition (IC50) was found to be 460 nM.
With `O=C1c2c(Br)c(Br)c(Br)c(Br)c2C(=O)N1CCCCCCNc1ccnc2cc(Cl)ccc12`, the selectivity ratio in data set [2] is 291. The results for the IC50 in data set [1] and in data set [3] were 100 nM and 29.1 µM, respectively.
As to `O=C1c2c(Cl)c(Cl)c(Cl)c(Cl)c2C(=O)N1CCNc1ccnc2cc(Cl)ccc12`, the half-maximal inhibitory concentration (IC50) in data set [1] amounted to 210 nM.
On the same count and under the same terms, in the case of `O=C1c2cccc(F)c2C(=O)N1CCCCNc1ccnc2cc(Cl)ccc12` it was 640 nM.
The same measure, in the same setting: with `O=C1c2c(Cl)c(Cl)c(Cl)c(Cl)c2C(=O)N1CCCNc1ccnc2cc(Cl)ccc12` the figure was 570 nM; with `O=C1c2cccc([N+](=O)[O-])c2C(=O)N1CCCCCCNc1ccnc2cc(Cl)ccc12`, 150 nM.
Consider `O=C1c2ccc(F)cc2C(=O)N1CCCCCCNc1ccnc2cc(Cl)ccc12`, for which the selectivity ratio in data set [2] turned out to be 126. Besides, the figures for the IC50 in data set [1] and in data set [3] were 120 nM and 15.2 µM, respectively.
As to `C[C@@H]1CC[C@H]2[C@@H](C)C(=O)O[C@@H]3O[C@@]4(C)CC[C@@H]1[C@]32OO4` [ARTEMISININ], in data set [1], the half-inhibitory concentration (IC50) was 7 nM.
